Laboratory results taken from ChEMBL document CHEMBL4428078, “Discovery of S3-Truncated, C-6 Heteroaryl Substituted Aminothiazine β-Site APP Cleaving Enzyme-1 (BACE1) Inhibitors” (J Med Chem, 2016).

Columns and labels:
[1] = Metabolic stability in rat liver microsomes assessed as compound remaining at 0.5 uM measured after 10 mins; format: ADME, Microsome; conditions: read-out: Stability
Method in brief: (§1)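 Test compound at 0.5 µM incubated 10 min with mouse, rat or human liver microsomes. Read-out is percent of parent compound remaining.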

Beta-secretase 1 = Beta-secretase 1 (Homo sapiens, UniProt P56817); assay: Inhibition of BACE1 in human H4 cells expressing swedish mutant APP751 assessed as reduction in amyloid beta level measured after 19 hrs; format: cell-based
Sequence of Beta-secretase 1 (P56817 whole entry): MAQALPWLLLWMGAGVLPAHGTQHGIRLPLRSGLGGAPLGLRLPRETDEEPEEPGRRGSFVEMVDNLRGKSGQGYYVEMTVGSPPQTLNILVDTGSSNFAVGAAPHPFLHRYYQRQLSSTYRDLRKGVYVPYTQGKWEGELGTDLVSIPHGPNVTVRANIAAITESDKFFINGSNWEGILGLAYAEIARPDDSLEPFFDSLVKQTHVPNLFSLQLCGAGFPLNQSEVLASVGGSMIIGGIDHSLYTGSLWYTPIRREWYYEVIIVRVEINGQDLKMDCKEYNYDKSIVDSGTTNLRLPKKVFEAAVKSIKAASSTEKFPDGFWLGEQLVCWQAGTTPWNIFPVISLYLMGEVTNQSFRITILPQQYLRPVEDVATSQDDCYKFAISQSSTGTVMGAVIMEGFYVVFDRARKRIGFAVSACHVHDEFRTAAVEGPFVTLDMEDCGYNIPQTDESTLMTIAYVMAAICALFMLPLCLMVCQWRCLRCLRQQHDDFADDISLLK

[2] = Metabolic stability in mouse liver microsomes assessed as compound remaining at 0.5 uM measured after 10 mins; format: ADME, Microsome; conditions: read-out: Stability; method in brief: as §1
[3] = Metabolic stability in human liver microsomes assessed as compound remaining at 0.5 uM measured after 10 mins; format: ADME, Microsome; conditions: read-out: Stability; method in brief: as §1
[4] = Plasma concentration in rat at 10 mg/kg, po measured after 5 hrs; format: ADME, organism-based
Method in brief: (§2)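 Female rats dosed orally in PEG-400:EtOH:Tween 80 (84:15:1) at 1, 3 or 10 mg/kg. Plasma and brain were collected 5 h post-dose, N=5 rats/dose. Total drug concentrations were determined and the brain/plasma ratio calculated. Values are means with SD.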

[5] = Ratio of drug level in brain to plasma of mouse at 30 mg/kg, po measured at 3 hrs post dose; format: ADME, organism-based; conditions: read-out: BPR
Method in brief: (§3)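 Young mice given a single oral dose of 30 mg/kg. Total brain and plasma drug levels were measured 3 h post-dose and the brain/plasma ratio derived.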

[6] = Drug uptake in mouse brain at 30 mg/kg, po measured after 3 hrs; format: ADME, organism-based; conditions: read-out: Drug uptake; method in brief: as §3
[7] = Plasma concentration in mouse at 30 mg/kg, po measured after 3 hrs; format: ADME, organism-based; method in brief: as §3
[8] = Fraction unbound in human plasma; format: ADME, cell-free
Method in brief: (§4)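 Unbound fraction of drug determined in human, rat and mouse plasma, reported as percent unbound.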

[9] = Fraction unbound in rat plasma; format: ADME, cell-free; method in brief: as §4
[10] = Fraction unbound in mouse plasma; format: ADME, cell-free; method in brief: as §4
[11] = Plasma concentration in rat at 1 mg/kg, po measured after 5 hrs; format: ADME, organism-based; method in brief: as §2
[12] = Plasma concentration in rat at 3 mg/kg, po measured after 5 hrs; format: ADME, organism-based; method in brief: as §2
[13] = Drug uptake in rat brain at 1 mg/kg, po measured after 5 hrs; format: ADME, organism-based; conditions: read-out: Drug uptake; method in brief: as §2
[14] = Drug uptake in rat brain at 3 mg/kg, po measured after 5 hrs; format: ADME, organism-based; conditions: read-out: Drug uptake; method in brief: as §2
[15] = Drug uptake in rat brain at 10 mg/kg, po measured after 5 hrs; format: ADME, organism-based; conditions: read-out: Drug uptake; method in brief: as §2
[16] = Ratio of drug level in brain to plasma of rat at 1 mg/kg, po measured at 5 hrs post dose; format: ADME, organism-based; conditions: read-out: BPR; method in brief: as §2
[17] = Ratio of drug level in brain to plasma of rat at 3 mg/kg, po measured at 5 hrs post dose; format: ADME, organism-based; conditions: read-out: BPR; method in brief: as §2
[18] = Ratio of drug level in brain to plasma of rat at 10 mg/kg, po measured at 5 hrs post dose; format: ADME, organism-based; conditions: read-out: BPR; method in brief: as §2
[19] = Clearance in rat plasma at 2 mg/kg, iv administered as bolus or 10 mg/kg, po; format: ADME, organism-based
Method in brief: (§5)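 Rats given a 2 mg/kg IV bolus or 10 mg/kg orally for IV/PO pharmacokinetics. Clearance and volume of distribution come from the IV arm. Clearance is also expressed against rat hepatic blood flow.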

[20] = Clearance in rat plasma at 2 mg/kg, iv administered as bolus or 10 mg/kg, po relative to hepatic blood flow; format: ADME, organism-based; conditions: in vivo; method in brief: as §5
[21] = Volume of distribution in rat plasma at 2 mg/kg, iv administered as bolus or 10 mg/kg, po; format: ADME, organism-based; method in brief: as §5
[22] = Cmax in rat at 10 mg/kg, po measured after 5 hrs; format: ADME, organism-based; set-up: dose 10 mg/kg, route oral; conditions: in vivo
Method in brief: (§6)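 Rat IV/PO pharmacokinetics with a 2 mg/kg IV bolus and a 10 mg/kg oral dose. […] Oral bioavailability is calculated from the IV and PO AUC values.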

[23] = Oral bioavailability in rat at 10 mg/kg measured after 5 hrs; format: ADME, organism-based; conditions: in vivo; method in brief: as §6
Cytochrome P450 1A2 = biological target: T1, Cytochrome P450 1A2 (Homo sapiens, UniProt P05177); assay: Inhibition of recombinant human CYP1A2 preincubated for 10 mins followed by addition of CEC as substrate measured after 45 mins; format: ADME
T1 sequence (P05177 whole entry): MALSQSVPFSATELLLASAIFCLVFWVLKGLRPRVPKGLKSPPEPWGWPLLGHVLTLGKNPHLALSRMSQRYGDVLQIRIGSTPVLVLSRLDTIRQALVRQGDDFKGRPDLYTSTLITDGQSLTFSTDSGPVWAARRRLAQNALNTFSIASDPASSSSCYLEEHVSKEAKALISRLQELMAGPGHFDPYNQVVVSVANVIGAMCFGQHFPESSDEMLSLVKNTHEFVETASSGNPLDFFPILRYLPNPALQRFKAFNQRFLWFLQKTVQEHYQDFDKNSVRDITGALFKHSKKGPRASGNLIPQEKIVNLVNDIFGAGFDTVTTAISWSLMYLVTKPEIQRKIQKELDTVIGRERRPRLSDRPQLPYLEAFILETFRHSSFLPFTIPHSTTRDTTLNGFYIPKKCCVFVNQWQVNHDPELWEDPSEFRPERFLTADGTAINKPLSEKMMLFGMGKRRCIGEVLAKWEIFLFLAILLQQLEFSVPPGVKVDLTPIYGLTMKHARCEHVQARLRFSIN
Method in brief: (§7)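 Inhibition of recombinant human CYP1A2, CYP2C9, CYP2C19, CYP2D6 and CYP3A4 enzymes, reported as IC50.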

Cytochrome P450 2C9 = Cytochrome P450 2C9 (Homo sapiens, UniProt P11712); assay: Inhibition of recombinant human CYP2C9 preincubated for 10 mins followed by addition of MFC as substrate measured after 45 mins; format: ADME; method in brief: as §7
Sequence of Cytochrome P450 2C9 (P11712 whole entry): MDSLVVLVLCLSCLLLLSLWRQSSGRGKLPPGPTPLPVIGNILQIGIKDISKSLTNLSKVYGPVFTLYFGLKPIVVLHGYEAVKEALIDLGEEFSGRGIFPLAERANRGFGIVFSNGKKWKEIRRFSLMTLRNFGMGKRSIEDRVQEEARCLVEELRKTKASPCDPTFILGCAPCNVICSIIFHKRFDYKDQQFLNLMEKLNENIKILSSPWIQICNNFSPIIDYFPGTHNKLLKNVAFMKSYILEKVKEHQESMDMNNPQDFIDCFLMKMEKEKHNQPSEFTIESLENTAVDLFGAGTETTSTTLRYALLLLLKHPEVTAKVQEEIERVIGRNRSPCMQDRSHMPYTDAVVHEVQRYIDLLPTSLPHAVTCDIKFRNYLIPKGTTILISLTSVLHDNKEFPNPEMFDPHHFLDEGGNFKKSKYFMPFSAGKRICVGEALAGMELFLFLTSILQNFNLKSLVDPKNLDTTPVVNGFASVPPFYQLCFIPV

Cytochrome P450 2C19 = Cytochrome P450 2C19 (Homo sapiens, UniProt P33261); assay: Inhibition of recombinant human CYP2C19 preincubated for 10 mins followed by addition of CEC as substrate measured after 45 mins; format: ADME; method in brief: as §7
Sequence of Cytochrome P450 2C19 (P33261 whole entry): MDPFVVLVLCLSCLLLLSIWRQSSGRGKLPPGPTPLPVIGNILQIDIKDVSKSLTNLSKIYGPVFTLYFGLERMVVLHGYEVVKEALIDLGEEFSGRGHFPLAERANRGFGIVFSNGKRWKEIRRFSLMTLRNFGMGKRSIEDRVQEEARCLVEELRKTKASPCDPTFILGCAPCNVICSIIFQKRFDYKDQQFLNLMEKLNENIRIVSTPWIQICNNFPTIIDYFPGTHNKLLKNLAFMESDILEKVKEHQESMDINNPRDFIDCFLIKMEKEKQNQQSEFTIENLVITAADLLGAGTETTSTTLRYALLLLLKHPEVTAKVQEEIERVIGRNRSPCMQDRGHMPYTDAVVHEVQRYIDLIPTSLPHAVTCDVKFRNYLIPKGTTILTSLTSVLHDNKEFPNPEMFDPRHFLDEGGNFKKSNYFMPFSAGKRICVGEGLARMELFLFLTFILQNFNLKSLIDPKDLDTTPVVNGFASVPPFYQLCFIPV

Cytochrome P450 2D6 = Cytochrome P450 2D6 (Homo sapiens, UniProt P10635); assay: Inhibition of recombinant human CYP2D6 preincubated for 10 mins followed by addition of AMMC as substrate measured after 45 mins; format: ADME; method in brief: as §7
Sequence of Cytochrome P450 2D6 (P10635 whole entry): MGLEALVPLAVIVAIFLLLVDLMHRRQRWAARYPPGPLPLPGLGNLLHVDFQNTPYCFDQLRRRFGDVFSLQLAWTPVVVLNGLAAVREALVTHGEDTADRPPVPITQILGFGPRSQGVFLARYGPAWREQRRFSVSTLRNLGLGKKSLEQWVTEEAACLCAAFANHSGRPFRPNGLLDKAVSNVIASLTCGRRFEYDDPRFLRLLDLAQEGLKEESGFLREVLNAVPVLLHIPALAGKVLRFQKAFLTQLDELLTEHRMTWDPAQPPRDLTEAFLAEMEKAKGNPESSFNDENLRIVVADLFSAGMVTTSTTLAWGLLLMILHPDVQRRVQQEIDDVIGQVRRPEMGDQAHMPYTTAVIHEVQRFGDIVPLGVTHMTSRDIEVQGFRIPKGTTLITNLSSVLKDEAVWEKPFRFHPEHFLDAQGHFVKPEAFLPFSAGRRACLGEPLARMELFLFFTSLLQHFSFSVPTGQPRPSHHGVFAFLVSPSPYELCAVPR

Cytochrome P450 3A4 = Cytochrome P450 3A4 (Homo sapiens, UniProt P08684); assay: Inhibition of recombinant human CYP3A4 preincubated for 10 mins followed by addition of BFC as substrate measured after 45 mins; format: ADME; method in brief: as §7
Sequence of Cytochrome P450 3A4 (P08684 whole entry): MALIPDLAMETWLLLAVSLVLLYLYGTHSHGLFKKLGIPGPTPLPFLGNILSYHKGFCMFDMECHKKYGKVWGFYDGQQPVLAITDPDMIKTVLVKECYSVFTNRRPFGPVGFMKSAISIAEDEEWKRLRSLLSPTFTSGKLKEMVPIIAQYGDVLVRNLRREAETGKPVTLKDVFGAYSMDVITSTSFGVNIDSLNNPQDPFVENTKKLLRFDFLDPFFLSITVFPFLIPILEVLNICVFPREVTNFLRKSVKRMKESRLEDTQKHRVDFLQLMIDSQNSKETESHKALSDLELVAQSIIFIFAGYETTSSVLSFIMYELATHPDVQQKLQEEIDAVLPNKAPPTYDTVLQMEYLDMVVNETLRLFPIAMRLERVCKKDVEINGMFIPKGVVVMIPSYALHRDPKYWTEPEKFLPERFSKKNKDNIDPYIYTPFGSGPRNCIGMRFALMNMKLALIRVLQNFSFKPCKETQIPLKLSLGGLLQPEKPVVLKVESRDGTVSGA

[24] = Fraction unbound in rat plasma at 1 to 10 mg/kg, po; format: ADME, organism-based; conditions: in vivo
[25] = Ratio of fraction unbound in rat plasma to IC50 for BACE1 in human H4 cells expressing swedish mutant APP751; format: ADME, cell-based
Rattus norvegicus [26] = assay: In vivo inhibition of BACE1 in po dosed rat assessed as reduction in brain amyloid beta42 level measured after 5 hrs by ELISA
Rattus norvegicus [27] = assay: In vivo inhibition of BACE1 in po dosed rat assessed as reduction in brain amyloid beta40 level measured after 5 hrs by ELISA relative to control
Rattus norvegicus [28] = assay: In vivo inhibition of BACE1 in po dosed rat assessed as reduction in brain amyloid beta42 level measured after 5 hrs by ELISA relative to control
Rattus norvegicus [29] = assay: In vivo inhibition of BACE1 in po dosed rat assessed as reduction in total amyloid beta level in brain measured after 5 hrs by ELISA relative to control
Mus musculus = assay: In vivo inhibition of BACE1 in mouse assessed as reduction in brain amyloid beta level at 30 mg/kg, po measured after 3 hrs by ELISA relative to control; format: functional
Method in brief: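 Young mice dosed orally at 30 mg/kg. Brain Aβ was measured 3 h post-dose and expressed as percent reduction.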

Cc1onc(-c2cccnc2)c1[C@@H]1C[C@@](C)(c2ccc(F)cc2F)N=C(N)S1
remaining at 10 min, 0.5 µM [1]: 5% | IC50 (Beta-secretase 1): 180 nM | remaining at 10 min, 0.5 µM [2]: 6% | remaining at 10 min, 0.5 µM [3]: 17%

CCc1noc(CC)c1[C@@H]1C[C@@](C)(c2ccc(F)cc2F)N=C(N)S1
remaining at 10 min, 0.5 µM [1]: 67% | IC50 (Beta-secretase 1): 420 nM | remaining at 10 min, 0.5 µM [2]: 59% | remaining at 10 min, 0.5 µM [3]: 35%

C[C@@]1(c2ccc(F)cc2F)C[C@@H](c2cncnc2)SC(N)=N1
concentration at 5 h [4]: 6.6 µM | Kp at 3 h [5]: 1.8 | remaining at 10 min, 0.5 µM [1]: 95% | IC50 (Beta-secretase 1): 310 nM | concentration at 3 h [6]: 6.7 µM | concentration at 3 h [7]: 6.7 µM | remaining at 10 min, 0.5 µM [2]: 68% | remaining at 10 min, 0.5 µM [3]: 90% | fraction unbound [8]: 0.37 | fraction unbound [9]: 0.48 | fraction unbound [10]: 0.42 | concentration at 5 h [11]: 0.82 µM | concentration at 5 h [12]: 1.8 µM | concentration at 5 h [13]: 2.3 µM | concentration at 5 h [14]: 2.8 µM | concentration at 5 h [15]: 12 µM | Kp at 5 h [16]: 2.8 | Kp at 5 h [17]: 1.8 | Kp at 5 h [18]: 1.8 | clearance [19]: 12 mL/min/kg | CL [20]: 20% | Vd [21]: 8.2 L/kg | Cmax [22]: 3.7 µM | bioavailability [23]: > 100% | IC50 (Cytochrome P450 1A2): > 20000 nM | IC50 (Cytochrome P450 2C9): > 20000 nM | IC50 (Cytochrome P450 2C19): 9000 nM | IC50 (Cytochrome P450 2D6): > 20000 nM | IC50 (Cytochrome P450 3A4): > 20000 nM | Cp(f) [24]: 1.8 µM | Ratio [25]: 6 | EC50 (Rattus norvegicus [26]): 3800 nM | inhibition (Rattus norvegicus [27]): Dose-dependent effect | inhibition (Rattus norvegicus [28]): Dose-dependent effect | inhibition (Rattus norvegicus [29]): Dose-dependent effect

Cc1noc(-c2ccc(F)cc2)c1[C@@H]1C[C@@](C)(c2ccc(F)cc2F)N=C(N)S1
remaining at 10 min, 0.5 µM [1]: 88% | IC50 (Beta-secretase 1): 410 nM | remaining at 10 min, 0.5 µM [2]: 53% | remaining at 10 min, 0.5 µM [3]: 45%

Cc1noc(C)c1[C@@H]1C[C@@](C)(c2ccc(F)cc2)N=C(N)S1
remaining at 10 min, 0.5 µM [1]: 78% | IC50 (Beta-secretase 1): 600 nM | remaining at 10 min, 0.5 µM [2]: 90% | remaining at 10 min, 0.5 µM [3]: 73%

Cc1noc(C(F)F)c1[C@@H]1C[C@@](C)(c2ccc(F)cc2F)N=C(N)S1
remaining at 10 min, 0.5 µM [1]: 67% | IC50 (Beta-secretase 1): 420 nM | remaining at 10 min, 0.5 µM [2]: 59% | remaining at 10 min, 0.5 µM [3]: 35%

Cn1nccc1[C@@H]1C[C@@](C)(c2ccc(F)cc2F)N=C(N)S1
Kp at 3 h [5]: 1.3 | remaining at 10 min, 0.5 µM [1]: 78% | IC50 (Beta-secretase 1): 350 nM | concentration at 3 h [6]: 4.3 µM | concentration at 3 h [7]: 4.3 µM | remaining at 10 min, 0.5 µM [2]: 72% | remaining at 10 min, 0.5 µM [3]: 70% | inhibition in vivo at 30 mg/kg (Mus musculus): 62%

Cc1noc(C)c1[C@@H]1C[C@@](C)(c2ccc(F)cc2F)N=C(N)S1
Kp at 3 h [5]: 0.75 | remaining at 10 min, 0.5 µM [1]: 78% | IC50 (Beta-secretase 1): 150 nM | concentration at 3 h [6]: 3.6 µM | concentration at 3 h [7]: 4.8 µM | remaining at 10 min, 0.5 µM [2]: 72% | remaining at 10 min, 0.5 µM [3]: 24% | inhibition in vivo at 30 mg/kg (Mus musculus): 62% | inhibition (Rattus norvegicus [27]): Dose-dependent effect | inhibition (Rattus norvegicus [28]): Dose-dependent effect | inhibition (Rattus norvegicus [29]): Dose-dependent effect
